Data published in ChEMBL document CHEMBL4028903 (J Med Chem, 2017).
Activity calls are given as the source filed them. The calls are words filed in the database; no cut-off is given here.

How the values were obtained:
[1] = AUC in mouse at 10 mg/kg, po administered via gavage by LC-MS/MS analysis; assay type: ADME, organism-based; details: in vivo
Outline: (§1)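 Single oral dose given as a suspension in 0.5% methylcellulose, 0.5% Tween80 and 99% water. Doses were 10 mg/kg in mouse, 1 mg/kg in rat and 2 mg/kg in dog.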

[2] = Volume of distribution at steady state in rat at 3 mg/kg, iv by LC-MS/MS analysis; assay type: ADME, organism-based; details: in vivo, read-out: Vdss
Outline: (§2)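 Rats were dosed IV as a solution in 75% PEG300:25% D5W, or orally as a suspension in 0.5% methylcellulose, 0.5% Tween80 and 99% water.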

[3] = Cmax in rat at 10 mg/kg, po administered via gavage by LC-MS/MS analysis; assay type: ADME, organism-based; set-up: dose 10 mg/kg, route oral; details: in vivo; outline: as §2
Rattus norvegicus [4] = assay: In vivo agonist activity at FXR in Sprague-Dawley rat assessed as induction of FGF15 mRNA level in ileum at 0.01 mg/kg, po qd for 14 days measured 7 hrs post last dose on day 14 by qPCR analysis; assay type: functional, organism-based
Rattus norvegicus [5] = assay: In vivo agonist activity at FXR in po dosed Sprague-Dawley rat assessed as induction of BSEP mRNA level in liver administered once daily for 14 days measured 7 hrs post last dose on day 14 by qPCR analysis; assay type: functional
[6] = Drug uptake in Sprague-Dawley rat liver at 1 mg/kg, po qd administered via gavage measured 1 hr post last dose on day 14 by LC-MS/MS analysis; assay type: ADME, organism-based; details: read-out: Drug uptake
Outline: (§3)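 Drug concentration in liver was quantified from tissue homogenates, so these are total levels. Unbound liver concentration was not determined.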

[7] = Drug uptake in Sprague-Dawley rat liver at 0.3 mg/kg, po qd administered via gavage measured 1 hr post last dose on day 14 by LC-MS/MS analysis; assay type: ADME, organism-based; details: read-out: Drug uptake; outline: as §3
[8] = Drug uptake in Sprague-Dawley rat plasma at 0.1 mg/kg, po qd administered via gavage measured 7 hrs post last dose on day 14 by LC-MS/MS analysis; assay type: ADME, organism-based
[9] = Drug uptake in Sprague-Dawley rat plasma at 0.01 mg/kg, po qd administered via gavage measured 7 hrs post last dose on day 14 by LC-MS/MS analysis; assay type: ADME, organism-based
Rattus norvegicus [10] = assay: Dose normalized AUC (0 to 24 hrs) in Sprague-Dawley rat at 0.1 mg/kg, po qd administered via gavage measured on day 11 by LC-MS/MS analysis; assay type: ADME, organism-based; details: in vivo
Rattus norvegicus [11] = assay: Dose normalized AUC (0 to 24 hrs) in Sprague-Dawley rat at 0.03 mg/kg, po qd administered via gavage measured on day 1 by LC-MS/MS analysis; assay type: ADME, organism-based; details: in vivo
Rattus norvegicus [12] = assay: Dose normalized AUC (0 to 24 hrs) in Sprague-Dawley rat at 0.01 mg/kg, po qd administered via gavage measured on day 11 by LC-MS/MS analysis; assay type: ADME, organism-based; details: in vivo
[13] = AUC (0 to 24 hrs) in Sprague-Dawley rat at 3 mg/kg, po qd administered via gavage measured on day 11 by LC-MS/MS analysis; assay type: ADME, organism-based; set-up: dose 3 mg/kg, time < 24 hr, route oral; details: in vivo
[14] = AUC (0 to 24 hrs) in Sprague-Dawley rat at 3 mg/kg, po qd administered via gavage measured on day 1 by LC-MS/MS analysis; assay type: ADME, organism-based; set-up: time < 24 hr, dose 3 mg/kg, route oral; details: in vivo
[15] = AUC (0 to 24 hrs) in Sprague-Dawley rat at 1 mg/kg, po qd administered via gavage measured on day 11 by LC-MS/MS analysis; assay type: ADME, organism-based; set-up: time < 24 hr, dose 1 mg/kg, route oral; details: in vivo
[16] = AUC (0 to 24 hrs) in Sprague-Dawley rat at 0.3 mg/kg, po qd administered via gavage measured on day 11 by LC-MS/MS analysis; assay type: ADME, organism-based; set-up: dose 0.3 mg/kg, time < 24 hr, route oral; details: in vivo
[17] = AUC (0 to 24 hrs) in Sprague-Dawley rat at 0.1 mg/kg, po qd administered via gavage measured on day 1 by LC-MS/MS analysis; assay type: ADME, organism-based; set-up: time < 24 hr, dose 0.1 mg/kg, route oral; details: in vivo
[18] = AUC (0 to 24 hrs) in Sprague-Dawley rat at 0.01 mg/kg, po qd administered via gavage measured on day 11 by LC-MS/MS analysis; assay type: ADME, organism-based; set-up: dose 0.01 mg/kg, time < 24 hr, route oral; details: in vivo
[19] = Cmax in Sprague-Dawley rat at 0.1 mg/kg, po qd administered via gavage measured on day 11 by LC-MS/MS analysis; assay type: ADME, organism-based; set-up: dose 0.1 mg/kg, route oral; details: in vivo
[20] = Protein binding in rat plasma at 0.01 to 0.05 mg/kg, po qd administered via gavage by LC-MS/MS analysis; assay type: ADME, organism-based; details: read-out: PPB
[21] = target: T1, G-protein coupled bile acid receptor 1 (Mus musculus, UniProt Q80SS6); assay: Agonist activity at mouse TGR5
T1 sequence (Q80SS6 whole entry): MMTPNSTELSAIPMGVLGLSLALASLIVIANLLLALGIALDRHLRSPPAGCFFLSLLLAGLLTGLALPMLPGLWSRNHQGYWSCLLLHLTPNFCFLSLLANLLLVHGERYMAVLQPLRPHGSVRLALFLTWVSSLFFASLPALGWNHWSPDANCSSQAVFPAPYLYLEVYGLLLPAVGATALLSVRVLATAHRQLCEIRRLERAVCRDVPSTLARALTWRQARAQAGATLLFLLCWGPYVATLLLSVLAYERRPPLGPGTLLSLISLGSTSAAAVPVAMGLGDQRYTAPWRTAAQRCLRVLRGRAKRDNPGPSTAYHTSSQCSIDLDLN

[22] = Half life in dog at 0.5 mg/kg, iv by LC-MS/MS analysis; assay type: ADME, organism-based, Canis lupus familiaris; details: in vivo
Outline: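 Single IV dose given as a solution. Mouse and rat received it in 75% PEG300:25% D5W. Dog received it in 20% PEG300, 5% solutol and 75% carbonate buffer pH = 8. Plasma was sampled for PK parameters.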

[23] = Cmax in dog at 2 mg/kg, po administered via gavage by LC-MS/MS analysis; assay type: ADME, organism-based, Canis lupus familiaris; set-up: dose 2 mg/kg, route oral; details: in vivo; outline: as §1
[24] = Protein binding in mouse plasma at 5 mg/kg, iv or 10 mg/kg, po administered via gavage by LC-MS/MS analysis; assay type: ADME, organism-based; details: read-out: PPB
[25] = Protein binding in rat plasma at 3 mg/kg, iv or 1 mg/kg, po administered via gavage by LC-MS/MS analysis; assay type: ADME, organism-based; details: read-out: PPB
[26] = Protein binding in dog plasma at 0.5 mg/kg, iv or 2 mg/kg, po administered via gavage by LC-MS/MS analysis; assay type: ADME, organism-based, Canis lupus familiaris; details: read-out: PPB
Rattus norvegicus [27] = assay: In vivo agonist activity at FXR in po dosed Sprague-Dawley rat assessed as induction of SHP mRNA level in ileum administered as single dose measured 7 hrs post dose by qPCR analysis; assay type: functional, organism-based
[28] = Drug uptake in Sprague-Dawley rat liver at 3 mg/kg, po qd administered via gavage measured 7 hrs post last dose on day 14 by LC-MS/MS analysis; assay type: ADME, organism-based; details: read-out: Drug uptake; outline: as §3
Rattus norvegicus [29] = assay: Drug metabolism in rat assessed as glycine conjugated metabolite formation at 3 mg/kg, iv or 1 mg/kg, po administered via gavage by LC-MS/MS analysis; assay type: ADME, organism-based; details: in vivo
Canis familiaris = assay: Drug metabolism in dog assessed as glycine conjugated metabolite formation at 0.5 mg/kg, iv or 2 mg/kg, po administered via gavage by LC-MS/MS analysis; assay type: ADME, organism-based, Canis lupus familiaris; details: in vivo
Outline: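 Plasma samples were taken from the dog PK studies. The IV solution was 20% PEG300, 5% solutol and 75% carbonate buffer pH = 8. The PO suspension was 0.5% methylcellulose, 0.5% Tween80 and 99% water. Samples were screened for taurine- and glycine-conjugated metabolites and for the acylglucuronide.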

## O=C(O)c1cc(F)c2nc(N3C4CCC3CC(OCc3c(-c5ccccc5OC(F)(F)F)noc3C3CC3)C4)sc2c1 (stereo not given)
[1]
  AUC: 4.79 µM·h
[2]
  Vd: 0.72 L/kg
[3]
  Cmax: 2280 nM
Rattus norvegicus [4]
  Activity: Active
Rattus norvegicus [5]
  ED50: 0.02 mg/kg
[6]
  concentration at 1 h: 159 nM
[7]
  concentration at 1 h: 84.5 nM
[8]
  concentration at 7 h: 4.89 nM
[9]
  concentration at 7 h: 0.31 nM
Rattus norvegicus [10]
  AUC/dose: 796 nM·h
Rattus norvegicus [11]
  AUC/dose: 503 nM·h
Rattus norvegicus [12]
  AUC/dose: 496 nM·h
[13]
  AUC at 24 h: 1.69 µM·h
[14]
  AUC(0-t) at 24 h: 1.34 µM·h
[15]
  AUC at 24 h: 0.562 µM·h
[16]
  AUC at 24 h: 0.19 µM·h
[17]
  AUC(0-t) at 24 h: 0.041 µM·h
[18]
  AUC at 24 h: 0.005 µM·h
[19]
  Cmax: 7.1 nM
[20]
  fraction unbound: 0.001
[21]
  EC50: > 10 µM
[22]
  half-life: 7.4 h
[23]
  Cmax: 332 nM
[24]
  fraction unbound: 0.001
[25]
  fraction unbound: 0.001
[26]
  fraction unbound: 0.001
Rattus norvegicus [27]
  Activity: Dose-dependent effect
[28]
  concentration at 7 h: 640 nM
Rattus norvegicus [29]
  Drug metabolism: Metabolite_Notdetected
Canis familiaris
  Drug metabolism: Metabolite_Notdetected
